Results from ChEMBL document CHEMBL1152635, “Pyranonaphthoquinone derivatives of eleutherin, ventiloquinone L, thysanone and nanaomycin A possessing a diverse topoisomerase II inhibition and cytotoxicity spectrum” (2009).
Converted amounts (≈) assume the structure as drawn. The source made the active and inactive calls. The rule behind the calls is not given here.

What was measured:
[1] = molecular target: DNA topoisomerase 2-alpha (Homo sapiens) (UniProt P11388); test: Inhibition of human topoisomerase 2alpha-mediated kinetoplast DNA decatenation at 100 uM
Sequence of DNA topoisomerase 2-alpha (Homo sapiens) (P11388 whole entry): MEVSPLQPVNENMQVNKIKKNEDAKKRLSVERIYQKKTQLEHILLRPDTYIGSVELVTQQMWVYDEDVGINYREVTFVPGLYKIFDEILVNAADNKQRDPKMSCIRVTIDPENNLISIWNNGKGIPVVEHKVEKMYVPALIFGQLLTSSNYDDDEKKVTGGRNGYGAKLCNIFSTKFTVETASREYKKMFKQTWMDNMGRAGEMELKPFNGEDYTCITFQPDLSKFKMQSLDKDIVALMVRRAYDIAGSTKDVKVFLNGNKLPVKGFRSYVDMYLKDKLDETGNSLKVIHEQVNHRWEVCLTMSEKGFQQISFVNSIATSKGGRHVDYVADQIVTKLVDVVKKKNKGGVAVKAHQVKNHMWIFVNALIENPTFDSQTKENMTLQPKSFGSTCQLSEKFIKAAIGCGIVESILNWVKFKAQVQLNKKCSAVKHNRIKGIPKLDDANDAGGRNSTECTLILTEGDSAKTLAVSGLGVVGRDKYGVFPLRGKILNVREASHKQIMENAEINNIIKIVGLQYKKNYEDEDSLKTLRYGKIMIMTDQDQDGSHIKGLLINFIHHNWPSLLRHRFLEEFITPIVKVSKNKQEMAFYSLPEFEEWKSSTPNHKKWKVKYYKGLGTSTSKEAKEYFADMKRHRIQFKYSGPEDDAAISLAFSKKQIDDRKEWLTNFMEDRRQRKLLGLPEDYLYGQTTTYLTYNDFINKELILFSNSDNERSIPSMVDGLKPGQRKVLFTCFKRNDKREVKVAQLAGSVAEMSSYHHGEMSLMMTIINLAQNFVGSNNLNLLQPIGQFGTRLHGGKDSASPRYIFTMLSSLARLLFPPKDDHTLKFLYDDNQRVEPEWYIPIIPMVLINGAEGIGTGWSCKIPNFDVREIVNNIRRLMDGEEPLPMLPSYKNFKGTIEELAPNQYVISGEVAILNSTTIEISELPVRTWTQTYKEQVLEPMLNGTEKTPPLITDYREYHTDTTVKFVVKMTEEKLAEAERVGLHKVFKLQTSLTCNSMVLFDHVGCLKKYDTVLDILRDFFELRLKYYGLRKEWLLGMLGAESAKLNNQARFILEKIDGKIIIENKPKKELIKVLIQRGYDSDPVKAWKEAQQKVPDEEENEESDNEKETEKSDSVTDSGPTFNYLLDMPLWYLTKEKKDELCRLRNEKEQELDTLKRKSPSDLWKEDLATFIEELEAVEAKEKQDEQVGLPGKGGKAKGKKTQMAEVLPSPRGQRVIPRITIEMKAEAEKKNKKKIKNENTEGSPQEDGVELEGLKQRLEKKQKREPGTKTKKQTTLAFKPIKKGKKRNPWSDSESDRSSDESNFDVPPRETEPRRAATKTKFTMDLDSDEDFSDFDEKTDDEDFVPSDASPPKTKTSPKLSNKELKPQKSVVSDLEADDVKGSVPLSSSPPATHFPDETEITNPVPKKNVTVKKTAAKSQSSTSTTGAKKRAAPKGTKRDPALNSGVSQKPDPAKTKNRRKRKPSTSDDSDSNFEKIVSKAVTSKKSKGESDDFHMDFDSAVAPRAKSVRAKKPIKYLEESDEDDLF
In short: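 Incubation was 60 min at 37 °C, then SDS stop and proteinase K (55 °C, 30 min). Samples ran on 1% agarose containing ethidium bromide. Activity was scored as the ratio of nicked plus supercoiled minicircles to kDNA.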

Nucleic Acid = test: Induction of DNA intercalation in pRYG DNA at 100 uM by agarose gel electrophoresis; assay type: nucleic-acid assay
[2] = molecular target: T1, Type II restriction enzyme XhoI (Xanthomonas vasicola) (UniProt Q9KVZ7); test: Inhibition of Xanthomonas vasicola XhoI assessed as pBSKS cleavage at 100 uM by endonuclease assay
T1 sequence (whole entry): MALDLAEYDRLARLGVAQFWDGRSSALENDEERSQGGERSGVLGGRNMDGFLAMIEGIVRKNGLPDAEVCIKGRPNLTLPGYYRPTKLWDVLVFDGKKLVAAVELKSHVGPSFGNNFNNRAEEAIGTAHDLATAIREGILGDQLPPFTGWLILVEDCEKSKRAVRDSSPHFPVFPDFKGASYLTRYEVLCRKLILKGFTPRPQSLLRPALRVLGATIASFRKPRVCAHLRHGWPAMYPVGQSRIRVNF
In short: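 Plasmid pBluescript with 1 unit XhoI in place of topoisomerase, using the relaxation protocol: 0.5 mM ATP, Tris-HCl/KCl/NaCl/EDTA/MgCl2/glycerol buffer pH 8.0, 1% DMSO, 37 °C for 60 min. The reaction was quenched with SDS/EDTA and treated with proteinase K. Products were resolved on 1% agarose in TBE.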

Saccharomyces cerevisiae = test: Growth inhibition of Saccharomyces cerevisiae BY4741 after 24 hrs; assay type: functional; conditions: for MIC50: BY4741, 24 h
In short: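 BY4741 grown overnight at 30 °C in YPD and taken at log phase (~0.6 OD660/ml), then diluted into fresh YPD at 0.01 OD660/ml. Compounds were given in 1% DMSO at twofold steps from 1 to 128. Growth at 30 °C for 24 h was read as OD660 and normalised to a DMSO-only control. MIC50 (50% growth inhibition) was derived from relative growth versus log10 concentration.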

[3] = molecular target: DNA topoisomerase 2-alpha (Homo sapiens) (UniProt P11388); test: Inhibition of human topoisomerase 2alpha-mediated relaxation of double-stranded pRYG DNA at 100 uM by agarose gel electrophoresis
In short: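 Purified human topoisomerase IIα (3 units) was added last. Incubation was 37 °C for 60 min, quenched with 1% SDS/25 mM EDTA, then proteinase K. Products ran on 1% agarose in TBE without ethidium bromide and were stained afterward.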

Row | SMILES | inhibition [1] | Activity (Nucleic Acid) | inhibition [2] | MIC (Saccharomyces cerevisiae) | MIC50 (Saccharomyces cerevisiae) [µM] | inhibition [3]
1 | C[C@H]1CC2=C(C(=O)c3c(O)cccc3C2=O)[C@@H](C)O1 | Active | inactive | inactive | Active | – | –
2 | C[C@H]1CC2=C(C(=O)c3ccccc3C2=O)[C@H](O)O1 | Active | inactive | inactive | Active | – | –
3 | C[C@@H]1CC2=C(C(=O)c3ccccc3C2=O)[C@H](C)O1 | Active | inactive | inactive | Active | – | –
4 | C[C@H]1CC2=C(C(=O)c3ccccc3C2=O)[C@@H](C)O1 | Active | inactive | inactive | Active | – | –
5 | C[C@H]1O[C@@H](CC(=O)O)CC2=C1C(=O)c1ccccc1C2=O | Active | inactive | inactive | – | 5 (≈ 1.43 µg/mL) | –
6 | COc1ccc2c(c1)C(=O)C1=C(C[C@H](CC(=O)O)O[C@@H]1C)C2=O (racemic) | Active | inactive | inactive | Active | – | Active
7 | COc1cccc2c1C(=O)C1=C(C[C@H](C)O[C@@H]1C)C2=O | Active | inactive | inactive | – | 80 (≈ 21.8 µg/mL) | inactive
8 | COc1cc(O)c2c(c1)C(=O)C1=C(CO[C@@H](C)C1)C2=O | Active | inactive | inactive | – | – | Active
9 | C[C@H]1CC2=C(C(=O)c3c(O)cc(O)cc3C2=O)[C@H](O)O1 | Active | inactive | inactive | inactive | – | inactive
10 | COc1cc(O)c2c(c1)C(=O)C1=C(C2=O)[C@@H](C)O[C@@H](C)C1 | Active | inactive | inactive | – | 5 (≈ 1.44 µg/mL) | inactive
11 | Cc1c2ccncc2c(C)c2c1[nH]c1ccccc12 | – | Active | inactive | – | – | Active
12 | COc1cc(OC)c2c(c1)C(=O)C1=C(C2=O)[C@@H](C)O[C@@H](C)C1 | Active | inactive | inactive | – | – | –
13 | COc1cc(OC)c2c(c1)C(=O)C1=C(CO[C@@H](C)C1)C2=O | Active | inactive | inactive | – | – | Active
14 | COc1cc([C@@H]2c3cc4c(cc3[C@@H](O[C@@H]3O[C@@H]5CO[C@@H](C)O[C@H]5[C@H](O)[C@H]3O)[C@H]3COC(=O)[C@H]23)OCO4)cc(OC)c1O | – | inactive | inactive | – | – | Active
15 | CC(C)Oc1cc(OC(C)C)c2c(c1)C(=O)C1=C(CO[C@@H](C)C1)C2=O | Active | inactive | inactive | – | – | Active
16 | C[C@H]1CC2=C(CO1)C(=O)c1c(O)cc(O)cc1C2=O | Active | inactive | inactive | Active | – | Active
